SMILES strings stand for the structures.

This note sets out measurements from ChEMBL document CHEMBL1141857, “Lichen metabolites. 1. Inhibitory action against leukotriene B4 biosynthesis by a non-redox mechanism” (J Nat Prod, 1999).

Assay [1] can be described thus: Prooxidant activity assessed as hydroxyl radical formation at 75 uM measured as malondialdehyde per mmol of deoxyribose by deoxyribose assay. Type of assay: functional. An outline of the steps:
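Final mixture: 2 mM 2-deoxy-D-ribose, 0.1 mM FeCl3, 30 mM KH2PO4-KOH pH 7.4, 75 μM compound, acetonitrile vehicle controls; 2 h at 37 °C with shaking. TCA and TBA added, heated 100 °C 15 min, butanol-extracted, A532 read. Calibrated against MDA from tetraethoxypropane; reported as μmol MDA/mmol deoxyribose, n = 3.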

Assay [2] concerns Radical scavenging activity. In words: Antioxidant activity assessed as DPPH radical scavenging activity at equimolar amount of compound. The assay is classed as functional. A digest of the protocol:
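Test compound and DPPH mixed at equal concentrations (each […] as printed) in acetone–PBS 1:1 v/v. DPPH reduction followed spectrophotometrically at 516 nm. Reciprocal DPPH concentration plotted against time; second-order rate constant taken from slope, mean of n = 3–6.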

Assay [3] can be described thus: Inhibition of AAPH-induced lipid peroxidation in bovine brain phospholipid liposome. Type of assay: functional, tissue-based, Bos taurus. A digest of the protocol:
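Bovine brain phospholipid liposomes (1 mg/mL final) in 30 mM KH2PO4-KOH buffer, pH 7.4, with 10 mM AAPH and test compound at variable concentrations (acetone vehicle). Incubated 1 h at 37 °C with shaking. BHT, HCl and TBA then added; TBA-reactive material extracted into butanol and read at 532 nm against an MDA standard.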

The subject of a further assay is PMNL. Put plainly: Inhibition of LTB4 biosynthesis in A-23187-stimulated bovine PMNL cells. Type of assay: functional, cell-based. Particulars: Bos taurus. An outline of the steps:
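Bovine PMNL (10^7 cells/mL) preincubated with compound 15 min at 37 °C, then stimulated with Ca-ionophore. LTB4 and 5-HETE released after 10 min quantified by reversed-phase HPLC. Inhibition = (1 − test/control) × 100, test n = 3, control n = 6–8. IC50 interpolated from log concentration–response plot using ≥4 concentrations spanning 50%.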

In the case of `CC(=O)C1=C(O)C=C2Oc3c(C(C)=O)c(O)c(C)c(O)c3[C@@]2(C)C1=O` [(+)-USNIC ACID], the figures for the Activity in assay [1] and in assay [2] were 1.47 µmol and less than 1 M⁻¹ s⁻¹, respectively. The IC50 in assay [3] is greater than 200 µM; with PMNL, 42 µM.

On to `O=C1c2c(O)cccc2Cc2cccc(O)c21` [ANTHRALIN], for which the Activity in assay [2] stood at 24.2 M⁻¹ s⁻¹. The molecule also displayed an IC50 in assay [3] of 79 µM.

As for `COC(=O)c1c(C)cc(OC(=O)c2c(C)cc(O)c(C=O)c2O)c(C)c1O` [ATRANORIN], the Activity in assay [1] turned out to be 0 µmol; in assay [2], 11.5 M⁻¹ s⁻¹. For the same molecule, the IC50 in assay [3] is greater than 200 µM; with PMNL it was 6 µM.

With `COC(=O)c1c(C)cc(O)c(C)c1O` [ATRARIC ACID], the Activity was 1.43 µmol in assay [1] and 5.95 M⁻¹ s⁻¹ in assay [2]. The IC50 is greater than 200 µM in assay [3] and greater than 60 µM in the assay with PMNL.

With `COc1cc(C)c(C(=O)Oc2cc(C)c(C(=O)O)c(O)c2C)c(OC)c1C` [DIFFRACTAIC ACID], the Activity in assay [1] is 0.12 µmol; in assay [2] it was less than 1 M⁻¹ s⁻¹. The IC50 in assay [3] was greater than 200 µM; in the assay on PMNL it was 8 µM.

`CCOC(=O)c1c(C)cc(O)c(C=O)c1O` [ETHYL HEMATOMMATE]: the Activity in assay [1] was determined as 0.3 µmol; in assay [2], 12.2 M⁻¹ s⁻¹. The results for the IC50 (in assay [3]; in the assay on PMNL) were greater than 200 µM and 40 µM, respectively.

`Cc1cc(OC(=O)c2c(C)cc(OC(=O)c3c(C)cc(O)cc3O)cc2O)cc(O)c1C(=O)O` [GYROPHORIC ACID]: the Activity in assay [1] was determined as 0.12 µmol; in assay [2], 3.63 M⁻¹ s⁻¹. The IC50 in assay [3] was greater than 200 µM; in the assay with PMNL it was greater than 60 µM.

In the case of `CC(Cc1ccc(O)c(O)c1)C(C)Cc1ccc(O)c(O)c1` (centres undefined) [NORDIHYDROGUAIARETIC ACID], the results for the Activity in assay [1] and in assay [2] were 0.23 µmol and greater than 100 M⁻¹ s⁻¹, respectively. For the same molecule, the IC50 in assay [3] is 2 µM; in the assay on PMNL, 0.4 µM.

Take `C=C1C(=O)O[C@@H](CCCCCCCCCCCCC)[C@@H]1C(=O)O` [PROTOLICHESTERINIC ACID]: the Activity in assay [1] is 0.08 µmol; in assay [2] it was less than 1 M⁻¹ s⁻¹. The figures for the IC50 (in assay [3]; in the assay on PMNL) were greater than 200 µM and 9 µM, respectively.
